# Activity calls are given as the source filed them. No cut-off for these calls is given here.
# How the values were obtained:
# CDK8/Cyclin C = CDK8/Cyclin C (Homo sapiens, UniProt P49336); experiment: Inhibition of CDK8/Cyclin C (unknown origin) using RBER-CHKtide as substrate in presence of [33P]gammaATP incubated for 60 mins by microplate scintillation counter analysis
# MV4-11 = experiment: Antiproliferative activity against human MV4-11 cells assessed as growth inhibition after 72 hrs by resazurin assay; type: functional
# How it was run: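 MV4-11 cells kept at 37 °C with 5% CO2 in ATCC-recommended medium plus 10% FBS. In-house resazurin viability assay after 72 h exposure. GI50 reported as mean ± standard deviation from at least two replicates.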
# [1] = Cmax in Sprague-Dawley rat at 20 mg/kg, po measured upto 24 hrs by LC/MS/MS analysis; type: ADME, organism-based; parameters: route oral, dose 20 mg/kg, time <=24; settings: in vivo
# [2] = AUC in BALB/c mouse at 10 mg/kg, po measured upto 24 hrs by LC/MS/MS analysis; type: ADME, organism-based; parameters: route oral, dose 10 mg/kg, time <=24; settings: in vivo
# [3] = Half life in Sprague-Dawley rat at 20 mg/kg, po measured upto 24 hrs by LC/MS/MS analysis; type: ADME, organism-based; settings: in vivo
# [4] = AUC in Sprague-Dawley rat at 20 mg/kg, po measured upto 24 hrs by LC/MS/MS analysis; type: ADME, organism-based; parameters: route oral, dose 20 mg/kg, time <=24; settings: in vivo
# [5] = Cmax in Sprague-Dawley rat at 5 mg/kg, iv measured upto 24 hrs by LC/MS/MS analysis; type: ADME, organism-based; parameters: route intravenous, dose 5 mg/kg, time <=24; settings: in vivo
# [6] = Volume of distribution at steady state in Sprague-Dawley rat at 5 mg/kg, iv measured upto 24 hrs by LC/MS/MS analysis; type: ADME, organism-based; settings: in vivo, read-out: Vdss
# [7] = Clearance in Sprague-Dawley rat at 5 mg/kg, iv measured upto 24 hrs by LC/MS/MS analysis; type: ADME, organism-based; settings: in vivo
# [8] = Tmax in BALB/c mouse at 10 mg/kg, po measured upto 24 hrs by LC/MS/MS analysis; type: ADME, organism-based; settings: in vivo
# [9] = Cmax in BALB/c mouse at 2 mg/kg, iv measured upto 24 hrs by LC/MS/MS analysis; type: ADME, organism-based; parameters: route intravenous, dose 2 mg/kg, time <=24; settings: in vivo
# [10] = Clearance in BALB/c mouse at 2 mg/kg, iv measured upto 24 hrs by LC/MS/MS analysis; type: ADME, organism-based; settings: in vivo
# [11] = Oral bioavailability in BALB/c mouse at 10 mg/kg measured upto 24 hrs by LC/MS/MS analysis; type: ADME, organism-based; settings: in vivo
# [12] = Half life in BALB/c mouse at 2 mg/kg, iv measured upto 24 hrs by LC/MS/MS analysis; type: ADME, organism-based; settings: in vivo
# [13] = AUC in BALB/c mouse at 2 mg/kg, iv measured upto 24 hrs by LC/MS/MS analysis; type: ADME, organism-based; parameters: route intravenous, dose 2 mg/kg, time <=24; settings: in vivo
# [14] = Cmax in BALB/c mouse at 10 mg/kg, po measured upto 24 hrs by LC/MS/MS analysis; type: ADME, organism-based; parameters: route oral, dose 10 mg/kg, time <=24; settings: in vivo
# [15] = Tmax in Sprague-Dawley rat at 20 mg/kg, po measured upto 24 hrs by LC/MS/MS analysis; type: ADME, organism-based; settings: in vivo
# [16] = AUC in Sprague-Dawley rat at 5 mg/kg, iv measured upto 24 hrs by LC/MS/MS analysis; type: ADME, organism-based; parameters: route intravenous, dose 5 mg/kg, time <=24; settings: in vivo
# [17] = Oral bioavailability in Sprague-Dawley rat at 20 mg/kg measured upto 24 hrs by LC/MS/MS analysis; type: ADME, organism-based; settings: in vivo
# [18] = Tmax in BALB/c mouse at 2 mg/kg, iv measured upto 24 hrs by LC/MS/MS analysis; type: ADME, organism-based; settings: in vivo
# [19] = Volume of distribution at steady state in BALB/c mouse at 2 mg/kg, iv measured upto 24 hrs by LC/MS/MS analysis; type: ADME, organism-based; settings: in vivo, read-out: Vdss
# [20] = Tmax in Sprague-Dawley rat at 5 mg/kg, iv measured upto 24 hrs by LC/MS/MS analysis; type: ADME, organism-based; settings: in vivo
# [21] = Half life in BALB/c mouse at 10 mg/kg, po measured upto 24 hrs by LC/MS/MS analysis; type: ADME, organism-based; settings: in vivo
# [22] = Half life in Sprague-Dawley rat at 5 mg/kg, iv measured upto 24 hrs by LC/MS/MS analysis; type: ADME, organism-based; settings: in vivo
# [23] = target: Cyclin-dependent kinase 1/cyclin B1 (Homo sapiens) (UniProt P06493+P14635); experiment: Inhibition of CDK1/Cyclin B (unknown origin) assessed as residual activity at 1 uM relative to control; type: protein-complex assay
# Chain of Cyclin-dependent kinase 1/cyclin B1 (Homo sapiens) (P06493 whole entry, looked up): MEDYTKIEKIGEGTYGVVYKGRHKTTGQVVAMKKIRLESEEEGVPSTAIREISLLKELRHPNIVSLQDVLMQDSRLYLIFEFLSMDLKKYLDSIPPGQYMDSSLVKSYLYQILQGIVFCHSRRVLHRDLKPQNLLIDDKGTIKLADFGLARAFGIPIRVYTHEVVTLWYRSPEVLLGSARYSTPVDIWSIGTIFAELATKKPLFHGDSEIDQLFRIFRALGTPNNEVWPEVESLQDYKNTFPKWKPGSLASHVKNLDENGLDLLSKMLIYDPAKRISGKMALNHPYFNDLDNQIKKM
# Chain of Cyclin-dependent kinase 1/cyclin B1 (Homo sapiens) (P14635 whole entry, looked up): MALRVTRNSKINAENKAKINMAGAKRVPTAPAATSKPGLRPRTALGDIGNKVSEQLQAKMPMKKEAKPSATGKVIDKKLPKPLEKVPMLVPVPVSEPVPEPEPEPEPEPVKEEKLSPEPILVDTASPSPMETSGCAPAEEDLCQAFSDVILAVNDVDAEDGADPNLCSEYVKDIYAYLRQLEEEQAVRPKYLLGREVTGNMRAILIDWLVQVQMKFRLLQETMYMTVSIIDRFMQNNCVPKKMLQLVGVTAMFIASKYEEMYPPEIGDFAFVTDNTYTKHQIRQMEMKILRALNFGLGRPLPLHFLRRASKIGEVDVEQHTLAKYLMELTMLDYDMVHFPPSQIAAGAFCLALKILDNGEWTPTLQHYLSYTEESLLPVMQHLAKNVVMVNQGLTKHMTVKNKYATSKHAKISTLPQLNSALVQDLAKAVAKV
# [24] = target: Glycogen synthase kinase-3 alpha (Homo sapiens) (UniProt P49840); experiment: Inhibition of GSK3alpha (unknown origin) assessed as residual activity at 1 uM relative to control
# Chain of Glycogen synthase kinase-3 alpha (Homo sapiens) (P49840 2-483 limits assumed): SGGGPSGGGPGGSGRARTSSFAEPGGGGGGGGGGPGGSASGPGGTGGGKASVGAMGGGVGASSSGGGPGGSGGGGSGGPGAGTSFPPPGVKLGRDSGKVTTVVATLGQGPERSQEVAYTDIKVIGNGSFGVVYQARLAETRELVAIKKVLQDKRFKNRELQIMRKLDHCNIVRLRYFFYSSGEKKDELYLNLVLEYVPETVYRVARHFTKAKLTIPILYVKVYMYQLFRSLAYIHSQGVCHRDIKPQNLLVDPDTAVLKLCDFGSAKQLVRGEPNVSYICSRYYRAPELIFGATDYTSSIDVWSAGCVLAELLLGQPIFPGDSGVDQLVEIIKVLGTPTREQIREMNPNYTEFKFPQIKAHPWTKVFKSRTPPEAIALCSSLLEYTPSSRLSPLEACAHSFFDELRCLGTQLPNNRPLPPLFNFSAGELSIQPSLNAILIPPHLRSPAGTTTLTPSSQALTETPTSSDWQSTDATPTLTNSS
# [25] = target: CDK9/cyclin T1 (Homo sapiens) (UniProt O60563+P50750); experiment: Inhibition of CDK9/Cyclin T1 (unknown origin) assessed as residual activity at 1 uM relative to control; type: protein-complex assay
# [26] = target: Protein kinase C theta (Homo sapiens) (UniProt Q04759); experiment: Inhibition of PKC theta (unknown origin) assessed as residual activity at 1 uM relative to control
# Chain of Protein kinase C theta (Homo sapiens) (Q04759 whole entry, looked up): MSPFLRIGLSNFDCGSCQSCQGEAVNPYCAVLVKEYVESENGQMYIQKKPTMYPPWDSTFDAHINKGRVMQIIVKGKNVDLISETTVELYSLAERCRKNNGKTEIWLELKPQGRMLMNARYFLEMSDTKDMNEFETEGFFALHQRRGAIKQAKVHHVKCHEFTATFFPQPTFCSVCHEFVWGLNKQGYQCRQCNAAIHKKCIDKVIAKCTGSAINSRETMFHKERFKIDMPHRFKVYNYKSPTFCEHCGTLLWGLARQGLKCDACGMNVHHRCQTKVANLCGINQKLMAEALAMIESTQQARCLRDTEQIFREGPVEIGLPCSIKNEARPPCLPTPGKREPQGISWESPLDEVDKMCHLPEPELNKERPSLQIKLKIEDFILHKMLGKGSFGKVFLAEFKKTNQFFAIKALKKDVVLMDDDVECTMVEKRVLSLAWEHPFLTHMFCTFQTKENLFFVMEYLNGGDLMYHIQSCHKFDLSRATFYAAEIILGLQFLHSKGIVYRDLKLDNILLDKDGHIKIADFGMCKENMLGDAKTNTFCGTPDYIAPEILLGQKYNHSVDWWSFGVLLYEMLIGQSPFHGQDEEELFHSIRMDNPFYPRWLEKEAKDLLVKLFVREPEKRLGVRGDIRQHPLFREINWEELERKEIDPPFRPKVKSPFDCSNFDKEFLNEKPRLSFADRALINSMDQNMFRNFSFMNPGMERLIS
# [27] = target: Glycogen synthase kinase-3 beta (Homo sapiens) (UniProt P49841); experiment: Inhibition of GSK3beta (unknown origin) assessed as residual activity at 1 uM relative to control
# Chain of Glycogen synthase kinase-3 beta (Homo sapiens) (P49841 whole entry, looked up): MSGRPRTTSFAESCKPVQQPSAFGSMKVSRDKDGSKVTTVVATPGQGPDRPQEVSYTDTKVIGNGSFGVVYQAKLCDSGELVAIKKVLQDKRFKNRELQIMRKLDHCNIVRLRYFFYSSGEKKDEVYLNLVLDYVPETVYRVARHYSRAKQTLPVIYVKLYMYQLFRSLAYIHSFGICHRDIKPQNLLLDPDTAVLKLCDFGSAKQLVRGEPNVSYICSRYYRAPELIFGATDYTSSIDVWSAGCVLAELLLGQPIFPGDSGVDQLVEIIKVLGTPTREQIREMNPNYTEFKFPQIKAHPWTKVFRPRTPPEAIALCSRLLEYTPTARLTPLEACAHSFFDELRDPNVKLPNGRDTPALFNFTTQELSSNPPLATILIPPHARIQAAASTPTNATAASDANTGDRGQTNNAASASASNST
# Chain of CDK8/Cyclin C (P49336 whole entry): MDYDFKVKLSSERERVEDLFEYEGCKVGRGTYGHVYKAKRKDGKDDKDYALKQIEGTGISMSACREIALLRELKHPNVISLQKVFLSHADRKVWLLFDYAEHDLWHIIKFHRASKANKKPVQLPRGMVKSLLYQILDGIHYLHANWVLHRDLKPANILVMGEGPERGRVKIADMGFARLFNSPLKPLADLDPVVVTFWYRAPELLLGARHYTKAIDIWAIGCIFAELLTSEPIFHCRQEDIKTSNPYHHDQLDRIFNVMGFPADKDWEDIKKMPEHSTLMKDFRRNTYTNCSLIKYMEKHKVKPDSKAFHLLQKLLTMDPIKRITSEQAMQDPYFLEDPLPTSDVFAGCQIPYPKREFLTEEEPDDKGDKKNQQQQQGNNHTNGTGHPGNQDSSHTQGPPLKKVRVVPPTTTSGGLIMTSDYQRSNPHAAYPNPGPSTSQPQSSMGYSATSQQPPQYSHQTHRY
# Chain of CDK8/Cyclin C (P24863 whole entry, further chain): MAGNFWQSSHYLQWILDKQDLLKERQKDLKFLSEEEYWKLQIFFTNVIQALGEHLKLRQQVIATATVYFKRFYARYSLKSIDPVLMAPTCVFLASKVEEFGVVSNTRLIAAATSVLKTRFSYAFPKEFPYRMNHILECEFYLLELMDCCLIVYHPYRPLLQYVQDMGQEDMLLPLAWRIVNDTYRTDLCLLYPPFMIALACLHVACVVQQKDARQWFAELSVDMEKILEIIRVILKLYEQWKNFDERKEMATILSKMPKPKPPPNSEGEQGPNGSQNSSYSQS
smiles,measurement,setting,value
O=C1NCCC12CCN(c1c(Cl)cncc1-c1cc[nH]c1)CC2,Ki,CDK8/Cyclin C,14 nM
same,GI50,MV4-11,1050 nM
O=Cc1ccc(-c2cncc(Cl)c2N2CCC3(CCNC3=O)CC2)s1,Ki,CDK8/Cyclin C,67 nM
same,GI50,MV4-11,750 nM
O=C1NCCC12CCN(c1c(Cl)cncc1-c1ccsc1)CC2,Ki,CDK8/Cyclin C,18 nM
same,GI50,MV4-11,190 nM
Cc1ccc(-c2cncc(Cl)c2N2CCC3(CCNC3=O)CC2)o1,Ki,CDK8/Cyclin C,22 nM
same,GI50,MV4-11,4950 nM
Cn1ncc2cc(-c3cnc(N)c(Cl)c3N3CCC4(CCNC4=O)CC3)ccc21,GI50,MV4-11,50 nM
CC(=O)c1sccc1-c1cncc(Cl)c1N1CCC2(CCNC2=O)CC1,Ki,CDK8/Cyclin C,4660 nM
same,GI50,MV4-11,> 100000 nM
Cc1ccsc1-c1cncc(Cl)c1N1CCC2(CCNC2=O)CC1,Ki,CDK8/Cyclin C,8 nM
same,GI50,MV4-11,910 nM
O=C1NCCC12CCN(c1c(Cl)cncc1-c1ccc(CN3CCOCC3)s1)CC2,Ki,CDK8/Cyclin C,32 nM
same,GI50,MV4-11,2960 nM
O=C1NCCC12CCN(c1c(Cl)cncc1-c1ccc(CN3CCCCC3)s1)CC2,Ki,CDK8/Cyclin C,106 nM
same,GI50,MV4-11,4010 nM
O=C1NCCC12CCN(c1c(Cl)cncc1-c1ccoc1)CC2,Ki,CDK8/Cyclin C,42 nM
same,GI50,MV4-11,750 nM
O=C1NCCC12CCN(c1c(Cl)cncc1-c1ccc(CN3CCCC3)s1)CC2,Ki,CDK8/Cyclin C,132 nM
same,GI50,MV4-11,3370 nM
Nc1ncc(-c2cc3ccccc3s2)c(N2CCC3(CCNC3=O)CC2)c1Cl,Cmax,[1],1.35 µM
same,AUC at 24 h,[2],3.4 µM·h
same,half-life,[3],10.1 h
same,AUC at 24 h,[4],19.5 µM·h
same,Cmax,[5],11.1 µM
same,Vd,[6],1.32 L/kg
same,Ki,CDK8/Cyclin C,7 nM
same,clearance,[7],13.2 mL/min/kg
same,Tmax,[8],0.18 h
same,Cmax,[9],4.96 µM
same,clearance,[10],33.3 mL/min/kg
same,bioavailability,[11],28%
same,half-life,[12],0.88 h
same,AUC at 24 h,[13],2.4 µM·h
same,Cmax,[14],1.68 µM
same,Tmax,[15],5 h
same,AUC at 24 h,[16],18.4 µM·h
same,bioavailability,[17],26%
same,Tmax,[18],3 min
same,Vd,[19],1.6 L/kg
same,Tmax,[20],9 min
same,half-life,[21],1.67 h
same,half-life,[22],4.41 h
same,GI50,MV4-11,160 nM
CCOCOCc1ccc(-c2cncc(Cl)c2N2CCC3(CCNC3=O)CC2)o1,Ki,CDK8/Cyclin C,36 nM
same,GI50,MV4-11,2970 nM
Cc1csc(-c2cncc(Cl)c2N2CCC3(CCNC3=O)CC2)c1,Ki,CDK8/Cyclin C,10 nM
same,GI50,MV4-11,650 nM
O=C1NCCC12CCN(c1c(Cl)cncc1-c1ccc(-c3ccccc3)s1)CC2,Activity,[23],inactive
same,Ki,CDK8/Cyclin C,5 nM
same,Activity,[24],62%
same,Activity,[25],inactive
same,Activity,[26],inactive
same,Activity,[27],74%
same,GI50,MV4-11,960 nM
O=C1NCCC12CCN(c1c(Cl)cncc1-c1cnn(C(F)F)c1)CC2,Ki,CDK8/Cyclin C,93 nM
same,GI50,MV4-11,6140 nM
O=C1NCCC12CCN(c1c(Cl)cncc1-c1cccs1)CC2,Ki,CDK8/Cyclin C,10 nM
same,GI50,MV4-11,480 nM
CC(C)(C)OC(=O)N1CCN(Cc2ccc(-c3cncc(Cl)c3N3CCC4(CCNC4=O)CC3)s2)CC1,Ki,CDK8/Cyclin C,46 nM
same,GI50,MV4-11,5150 nM
O=Cc1cc(-c2cncc(Cl)c2N2CCC3(CCNC3=O)CC2)cs1,Ki,CDK8/Cyclin C,52 nM
same,GI50,MV4-11,730 nM
O=Cc1cc(-c2cncc(Cl)c2N2CCC3(CCNC3=O)CC2)co1,Ki,CDK8/Cyclin C,185 nM
same,GI50,MV4-11,5150 nM
Cc1ccc(-c2cncc(Cl)c2N2CCC3(CCNC3=O)CC2)s1,Ki,CDK8/Cyclin C,10 nM
same,GI50,MV4-11,650 nM
O=C1NCCC12CCN(c1c(Cl)cncc1-c1cn[nH]c1)CC2,Ki,CDK8/Cyclin C,254 nM
same,GI50,MV4-11,8520 nM
O=Cc1ccc(-c2cncc(Cl)c2N2CCC3(CCNC3=O)CC2)o1,Ki,CDK8/Cyclin C,82 nM
same,GI50,MV4-11,5190 nM
O=Cc1sccc1-c1cncc(Cl)c1N1CCC2(CCNC2=O)CC1,Ki,CDK8/Cyclin C,1750 nM
same,GI50,MV4-11,28700 nM
CC(=O)c1ccc(-c2cncc(Cl)c2N2CCC3(CCNC3=O)CC2)s1,Ki,CDK8/Cyclin C,66 nM
same,GI50,MV4-11,1440 nM
Cc1cc(-c2cncc(Cl)c2N2CCC3(CCNC3=O)CC2)sc1C=O,Ki,CDK8/Cyclin C,119 nM
same,GI50,MV4-11,2530 nM
O=Cc1cscc1-c1cncc(Cl)c1N1CCC2(CCNC2=O)CC1,Ki,CDK8/Cyclin C,845 nM
same,GI50,MV4-11,27100 nM
Cn1cc(-c2cncc(Cl)c2N2CCC3(CCNC3=O)CC2)cn1,Ki,CDK8/Cyclin C,230 nM
same,GI50,MV4-11,5530 nM
O=C1NCCC12CCN(c1c(Cl)cncc1-c1ccc(Cl)s1)CC2,Ki,CDK8/Cyclin C,14 nM
same,GI50,MV4-11,560 nM
O=C1NCCC12CCN(c1c(Cl)cncc1-c1ccco1)CC2,Ki,CDK8/Cyclin C,26 nM
same,GI50,MV4-11,940 nM
Cn1cccc1-c1cncc(Cl)c1N1CCC2(CCNC2=O)CC1,Ki,CDK8/Cyclin C,30 nM
same,GI50,MV4-11,900 nM

# — ChEMBL document CHEMBL4811251 (Eur J Med Chem, 2021)
